Tests used:
[1] = Inhibition of HIV1 Protease M1 variant by FRET based assay; set-up: species or system Human immunodeficiency virus 1
[2] = Inhibition of HIV1 Protease M3 variant by FRET based assay; set-up: species or system Human immunodeficiency virus 1
[3] = Inhibition of HIV1 Protease M2 variant by FRET based assay; set-up: species or system Human immunodeficiency virus 1
Protease = Protease (Human immunodeficiency virus 1, UniProt Q9YQ12); test: Inhibition of Wild type HIV1 Protease by FRET based assay
[4] = tested on: Human immunodeficiency virus 1; test: Antiviral activity against HIV1 infected MT4 cells by MTT method; format: functional, organism-based; conditions: Human immunodeficiency virus 1, MT4
Outline: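 HIV-1 4–3 (100 CCID50) infected MT-4 cells, washed in PBS, seeded at 4 × 10⁴ cells/well in RPMI with 10% FBS. Compound dilutions added in triplicate at 0.5% DMSO final, 5 days at 37 °C, 5% CO₂, mock-infected controls in parallel. MTT added for 4 h, formazan solubilized, absorbance read at 540/690 nm.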

Chain of Protease (Q9YQ12 whole entry): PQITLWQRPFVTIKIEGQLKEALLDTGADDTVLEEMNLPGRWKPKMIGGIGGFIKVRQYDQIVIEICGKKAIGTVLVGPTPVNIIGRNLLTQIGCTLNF

SMILES	Ki [1] [nM]	Ki [2] [nM]	Ki [3] [nM]	Ki (Protease) [nM]	EC50 [4] [nM]
COC(=O)N[C@H](C(=O)NN(CC(C)C)C[C@H](O)[C@H](Cc1ccccc1)NC(=O)[C@@H]1CN(c2ccccc2)C(=O)O1)C(C)(C)C	231	549	39.2	7	
O=C(N[C@@H](Cc1ccccc1)[C@@H](O)C[C@H](Cc1ccccc1)NC(=O)[C@@H]1CN(c2cccc(C(F)(F)F)c2)C(=O)O1)OCc1cccnc1				41.1	
CC(=O)c1cccc(N2C[C@@H](C(=O)N[C@@H](Cc3ccccc3)[C@@H](O)CN(Cc3ccc(-c4ccccn4)cc3)NC(=O)[C@@H]3CN(c4cccc(C(C)=O)c4)C(=O)O3)OC2=O)c1				1090	
CC(=O)N[C@H](C(=O)N[C@@H](Cc1ccccc1)C[C@H](O)[C@H](Cc1ccccc1)NC(=O)[C@@H]1CN(c2cccc(C(C)=O)c2)C(=O)O1)C(C)C	82.3	122	1.67		620
CC(=O)c1ccc(N2C[C@@H](C(=O)N[C@@H](Cc3ccccc3)[C@@H](O)C[C@H](Cc3ccccc3)NC(=O)COc3c(C)cccc3C)OC2=O)cc1				39.9	
COC(=O)N[C@H](C(=O)N[C@@H](Cc1ccccc1)[C@@H](O)CN(Cc1ccc(-c2ccccn2)cc1)NC(=O)[C@@H](NC(=O)OC)C(C)(C)C)C(C)(C)C [ATAZANAVIR]	0.33	0.49	0.009		
O=C(Cc1ccc2c(c1)OCO2)N[C@@H](Cc1ccccc1)[C@@H](O)C[C@H](Cc1ccccc1)NC(=O)[C@@H]1CN(c2ccccc2)C(=O)O1				657	
Cc1cccc(C)c1OCC(=O)N[C@@H](Cc1ccccc1)[C@@H](O)C[C@H](Cc1ccccc1)NC(=O)[C@H](C(C)C)N1CCCNC1=O [LOPINAVIR]	6.1	0.9	0.04		10
CC(C)(C)NC(=O)[C@@H]1C[C@@H]2CCCC[C@@H]2CN1C[C@@H](O)[C@H](Cc1ccccc1)NC(=O)[C@H](CC(N)=O)NC(=O)c1ccc2ccccc2n1	89.5	78.4	1.03		10
Cc1cccc(C)c1OCC(=O)N[C@@H](Cc1ccccc1)[C@@H](O)C[C@H](Cc1ccccc1)NC(=O)[C@@H]1CN(c2ccccc2)C(=O)O1	364	447	18.3	7.28	
Cc1cccc(C)c1OCC(=O)N[C@@H](Cc1ccccc1)C[C@H](O)[C@H](Cc1ccccc1)NC(=O)[C@@H]1CN(c2ccccc2)C(=O)O1				8.05	
CC(=O)N[C@H](C(=O)N[C@@H](Cc1ccccc1)C[C@H](O)[C@H](Cc1ccccc1)NC(=O)[C@@H]1CN(c2ccccc2)C(=O)O1)C(C)C	51.2	112	3.1		790
CC(C)[C@@H](C(=O)N[C@@H](Cc1ccccc1)C[C@H](O)[C@H](Cc1ccccc1)NC(=O)[C@@H]1CN(c2ccccc2)C(=O)O1)N1CCCNC1=O	175	185	13.9		1210
O=C(N[C@@H](Cc1ccccc1)[C@@H](O)CN(Cc1ccc(-c2ccccn2)cc1)NC(=O)[C@@H]1CN(c2ccccc2)C(=O)O1)[C@@H]1CN(c2ccccc2)C(=O)O1				300	
Cc1cccc(C)c1OCC(=O)N[C@@H](Cc1ccccc1)[C@@H](O)C[C@H](Cc1ccccc1)NC(=O)[C@@H]1CN(c2cccc(C(F)(F)F)c2)C(=O)O1				21.6	
CC(=O)c1cccc(N2C[C@@H](C(=O)N[C@@H](Cc3ccccc3)[C@@H](O)C[C@H](Cc3ccccc3)NC(=O)COc3c(C)cccc3C)OC2=O)c1				35.1	
Cc1cccc(C)c1OCC(=O)N[C@@H](Cc1ccccc1)[C@@H](O)C[C@H](Cc1ccccc1)NC(=O)[C@H]1CN(c2ccccc2)C(=O)O1				4730	
COC(=O)N[C@H](C(=O)N[C@@H](Cc1ccccc1)C[C@H](O)[C@H](Cc1ccccc1)NC(=O)[C@@H]1CN(c2ccccc2)C(=O)O1)C(C)(C)C	131	392	14	3.51	1030
COC(=O)N[C@H](C(=O)N[C@@H](Cc1ccccc1)[C@@H](O)CN(CC(C)C)NC(=O)[C@@H]1CN(c2ccccc2)C(=O)O1)C(C)(C)C				10.6	
CC(=O)N[C@H](C(=O)N[C@@H](Cc1ccccc1)C[C@H](O)[C@H](Cc1ccccc1)NC(=O)[C@@H]1CN(c2cccc(C(F)(F)F)c2)C(=O)O1)C(C)C				2.62	
CC(=O)N[C@H](C(=O)N[C@@H](Cc1ccccc1)C[C@H](O)[C@H](Cc1ccccc1)NC(=O)[C@@H]1CN(c2ccc(F)c(F)c2)C(=O)O1)C(C)C	168	282	3.9	2.13	360
CC(C)CN(C[C@@H](O)[C@H](Cc1ccccc1)NC(=O)O[C@H]1CCOC1)S(=O)(=O)c1ccc(N)cc1	0.15	1.4	0.21		40

— ChEMBL document CHEMBL1148771, “Design and synthesis of HIV-1 protease inhibitors incorporating oxazolidinones as P2/P2' ligands in pseudosymmetric dipeptide isosteres” (J Med Chem, 2007)
